Measurements published in publication PMC7672428 (Nucleic Acids Research, 2020).

Key:
Ku70/80 = Ku70/80 (Homo sapiens, UniProt P12956+P13010); experiment: Electrophoretic mobility shift assay; assay type: binding
Procedure, shortened: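 Purified Ku pre-incubated with varying concentrations of test compound, then added to 5′-[32P]-labeled 30-bp duplex DNA made by annealing a labeled strand to its complement. Incubated 30 min at 25°C, resolved on a 6% non-denaturing polyacrylamide gel, then phosphorimaged and quantified. Triplicate titrations, IC50 from fitted binding curves.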

Solubility and stability = assay type: physicochemical
DNA-PK = DNA-PK (Homo sapiens, UniProt P12956+P13010); experiment: DNA-PK phosphoryl-transferase kinase assay with p53 peptide substrate; assay type: biochemical
Procedure, shortened: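 DNA-PKcs purified from HeLa or HEK 293 cells and combined with Ku; test compound pre-incubated with the enzyme 15 min. Reaction started with ATP, unlabeled 30-bp duplex DNA and synthetic p53-based peptide. [32P] transfer run at 37°C for 15 min, stopped with 30% acetic acid, spotted on P81 filters and washed. Read by phosphorimaging. Triplicate titrations, IC50 from fitted binding curves.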

[1] = tested on: Ku80-wt mouse embryo fibroblasts (MEF); experiment: CCK-8 cell viability, wild type MEF; assay type: cell-based; conditions: 20 μM
Procedure, shortened: (§1)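 Ku80-wt and Ku80-null MEFs in RPMI with 10% FBS, 5 × 10^3 per well, grown 24 h before treatment. Exposed 48 h in Opti-MEM to vehicle or 20 μM test compound, concurrently with indicated bleomycin concentrations (or compound alone), 1% DMSO constant. CCK-8 about 2 h, A450 read; percent viability relative to vehicle controls. Mean and SEM of triplicates.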

[2] = tested on: Ku80-null mouse embryo fibroblasts (MEF); experiment: CCK-8 cell viability, Ku80-null MEF; assay type: cell-based
Procedure, shortened: as §1

γ-H2AX in H460 cells = experiment: Immunofluorescence of γ-H2AX after Bleomycin; assay type: cell-based; conditions: 20 μM, 10 μM Bleomycin 1 h
Procedure, shortened: (§2)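 H460 cells on coverslips overnight, then 10 μM bleomycin for 1 h at 37 °C with 20 μM test compound, given concurrently or after 1 or 2 h preincubation; controls in 1% DMSO. Fixed in 4% PFA, permeabilised in 0.1% Triton, blocked. Stained with anti-p-DNA-PKcs S2056 and anti-γH2AX S139 (1:200, overnight 4 °C), plus DAPI. Fiji scored p-S2056 intensity and γH2AX foci over 200 cells; median, unpaired t-test.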

Ku protein = Ku protein (Homo sapiens, UniProt P12956+P13010); experiment: Thermal-shift assay; assay type: binding
Procedure, shortened: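 Purified Ku70/80 (baculovirus-infected Sf9 cells) mixed with DMSO vehicle or a fixed test-compound concentration, then split into aliquots. Aliquots heated 3 min at a range of temperatures, cooled to 4 °C and spun at 12,000 × g for 20 min. Soluble Ku70 detected by SDS-PAGE western blot with chemiluminescence. Band intensities normalised to the 40 °C point, fit to a 4-parameter sigmoid, giving T1/2.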

MELK kinase = MELK kinase (Homo sapiens, UniProt Q14680); experiment: Kinase screen; assay type: biochemical; conditions: 2.5 μM
Procedure, shortened: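 Panel of 24 kinases, each with its own substrate, run in triplicate with or without 2.5 μM test compound using ADP-Glo. After ATP depletion, generated ADP was read by coupled luciferase luminescence. Percent activity remaining, or inhibition, calculated relative to DMSO vehicle controls.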

H460 cells [3] = experiment: CRISPR/Cas9 HDR-mediated gene insertion at EMX1; assay type: cell-based; conditions: 20 μM
Procedure, shortened: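 Donor carrying GFP and a puromycin-resistance gene, flanked by 800 bp homology arms to an EMX1 CRISPR cut site, co-transfected into H460 cells with EMX1 gRNA and Cas9 plasmids, with vehicle or 20 μM test compound. Junctional PCR on genomic DNA scored precise homologous integration among puromycin-resistant clones.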

[4] = tested on: DNA-PKcs p-S2056 in H460 cells; experiment: Immunofluorescence of DNA-PKcs p-S2056 after Bleomycin; assay type: cell-based; conditions: 20 μM, concurrent or 1-2 h pre-incubation, 10 μM Bleomycin 1 h
Procedure, shortened: as §2

H460 cells [5] = experiment: CCK-8 cell viability with etoposide; assay type: cell-based; conditions: 20 μM, 48 h
Procedure, shortened: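 H460 cells in RPMI with 10% FBS, plated at 5 × 10^3 per well and grown 24 h. Treated 48 h in Opti-MEM with 20 μM test compound or vehicle plus indicated etoposide concentrations, DMSO held at 1%. CCK-8 added for about 2 h, then A450 read; percent viability taken relative to vehicle-treated controls. Mean and SEM of triplicates.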

Ku70/80, sequence (P12956 whole entry): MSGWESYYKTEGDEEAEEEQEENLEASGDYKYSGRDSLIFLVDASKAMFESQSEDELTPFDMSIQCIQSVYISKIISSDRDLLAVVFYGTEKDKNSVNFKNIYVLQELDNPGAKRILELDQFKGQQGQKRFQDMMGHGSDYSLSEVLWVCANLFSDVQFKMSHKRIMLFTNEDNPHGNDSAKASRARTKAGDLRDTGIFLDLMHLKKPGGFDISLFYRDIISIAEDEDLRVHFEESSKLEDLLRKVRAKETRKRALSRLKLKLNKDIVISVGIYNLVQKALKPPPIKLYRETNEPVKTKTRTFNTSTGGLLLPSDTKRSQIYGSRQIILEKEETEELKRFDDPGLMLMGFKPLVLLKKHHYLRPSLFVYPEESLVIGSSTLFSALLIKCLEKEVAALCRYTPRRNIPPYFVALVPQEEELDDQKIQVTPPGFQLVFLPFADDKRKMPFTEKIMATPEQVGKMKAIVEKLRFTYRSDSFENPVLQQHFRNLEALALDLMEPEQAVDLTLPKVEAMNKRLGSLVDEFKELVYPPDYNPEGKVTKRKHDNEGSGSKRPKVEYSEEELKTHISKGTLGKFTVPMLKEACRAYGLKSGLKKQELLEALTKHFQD
Ku70/80, sequence (P13010 whole entry): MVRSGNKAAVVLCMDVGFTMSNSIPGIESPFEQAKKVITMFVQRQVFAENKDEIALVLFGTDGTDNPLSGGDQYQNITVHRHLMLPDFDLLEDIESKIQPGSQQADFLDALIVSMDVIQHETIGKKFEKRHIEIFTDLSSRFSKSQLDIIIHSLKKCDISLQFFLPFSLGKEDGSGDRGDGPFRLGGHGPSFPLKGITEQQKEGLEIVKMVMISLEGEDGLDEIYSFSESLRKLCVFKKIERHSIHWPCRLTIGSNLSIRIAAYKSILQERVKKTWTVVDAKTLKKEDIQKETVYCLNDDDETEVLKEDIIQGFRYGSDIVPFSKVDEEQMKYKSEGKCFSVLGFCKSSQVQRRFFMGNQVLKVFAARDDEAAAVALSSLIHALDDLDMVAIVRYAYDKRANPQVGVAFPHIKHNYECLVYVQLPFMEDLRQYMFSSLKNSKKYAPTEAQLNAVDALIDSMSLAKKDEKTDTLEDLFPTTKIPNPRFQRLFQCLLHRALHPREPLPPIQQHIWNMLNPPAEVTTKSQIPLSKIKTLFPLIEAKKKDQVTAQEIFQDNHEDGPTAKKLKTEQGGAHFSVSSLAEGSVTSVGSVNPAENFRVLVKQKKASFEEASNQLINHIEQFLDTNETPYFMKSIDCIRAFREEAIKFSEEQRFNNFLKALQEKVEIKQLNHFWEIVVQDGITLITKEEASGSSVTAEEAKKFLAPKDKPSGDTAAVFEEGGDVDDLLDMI
DNA-PK, sequence (P12956 whole entry): as the sequence (P12956 whole entry) above
DNA-PK, sequence (P13010 whole entry): as the sequence (P13010 whole entry) above
Ku protein, sequence (P12956 whole entry): as the sequence (P12956 whole entry) above
Ku protein, sequence (P13010 whole entry): as the sequence (P13010 whole entry) above
MELK kinase, sequence (Q14680 whole entry): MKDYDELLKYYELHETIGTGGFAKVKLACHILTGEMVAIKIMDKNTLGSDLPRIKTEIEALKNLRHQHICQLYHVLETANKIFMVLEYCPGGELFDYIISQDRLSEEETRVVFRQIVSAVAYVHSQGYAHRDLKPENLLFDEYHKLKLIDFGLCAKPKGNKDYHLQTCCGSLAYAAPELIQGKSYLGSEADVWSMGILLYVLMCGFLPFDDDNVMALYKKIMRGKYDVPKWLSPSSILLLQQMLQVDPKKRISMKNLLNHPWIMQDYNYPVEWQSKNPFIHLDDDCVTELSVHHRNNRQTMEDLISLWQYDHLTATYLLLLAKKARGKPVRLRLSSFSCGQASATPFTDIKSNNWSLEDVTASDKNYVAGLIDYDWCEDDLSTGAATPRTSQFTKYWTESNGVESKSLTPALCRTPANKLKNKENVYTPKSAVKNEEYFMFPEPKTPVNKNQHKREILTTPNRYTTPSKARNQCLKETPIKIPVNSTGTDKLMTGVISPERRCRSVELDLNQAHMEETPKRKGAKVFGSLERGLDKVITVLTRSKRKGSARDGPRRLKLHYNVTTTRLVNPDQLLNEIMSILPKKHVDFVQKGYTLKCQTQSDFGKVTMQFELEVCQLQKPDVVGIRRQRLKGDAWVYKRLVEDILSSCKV

With `O=c1cc(N2CCOCC2)oc2c(-c3cccc4c3sc3ccccc34)cccc12` [NU7441, reference compound] the “impact on Ku–DNA binding activity” value (Ku70/80) was “no impact”.
For `COc1cccc(NC(=O)c2cc(-c3ccc(/C=C4\C(=O)N(c5cccc(C(=O)O)c5)N=C4C)o3)ccc2Cl)c1` [compound 68], the “solubility compared to 5102 and 5135” value (Solubility and stability) was “significant increase in solubility”, the “fold increase in Ku–DNA binding inhibitory activity” value (Ku70/80; on incorporation of 3-methoxyphenyl amide into X80) was 4 fold and the IC50 (DNA-PK) was 3.12 ± 0.7 µM. The “sensitivity to Bleomycin induced by compound, wild type cells” value ([1]; concurrent 48 h with Bleomycin) was “increased sensitivity”, the “reduction in survival, single agent” value ([1]; preliminary single agent experiments) was less than 10% and the “sensitivity to Bleomycin induced by compound, Ku80-null cells” value ([2]; 20 μM, concurrent 48 h with Bleomycin) was “no significant increase in sensitivity”.
For `COc1cccc(NC(=O)c2cc(-c3ccc(CC4C(=O)N(c5cccc(C(=O)O)c5)N=C4C)o3)ccc2Cl)c1` (stereo not drawn) [compound 149], the IC50 (Ku70/80) was 3.72 ± 1.5 µM and the IC50 (DNA-PK) was 0.5 ± 0.03 µM.
With `COc1cccc(NC(=O)c2cc(-c3ccc(CC4C(=O)N(c5cccc(-c6nnn[nH]6)c5)N=C4C)o3)ccc2Cl)c1` (stereo not drawn) [compound 245] the “γ-H2AX (DDR)” value (γ-H2AX in H460 cells) was “inhibition of the DDR”, the IC50 (Ku70/80) was 1.99 ± 0.9 µM and the “shift in Tm of Ku” value (Ku protein; vs vehicle Tm of 50°C) was 6 °C. For the same compound, the “Tm of Ku” value (Ku protein; with compound) was 56 °C, the IC50 (DNA-PK) was 0.24 ± 0.015 µM and the “inhibition of MELK kinase” value (MELK kinase) was “moderate inhibition”. For the same compound, the “Insertion efficiency (%)” value (H460 cells [3]) was 80% and the “DNA-PKcs Ser 2056 phosphorylation in cells” value [4] was “reduced Ser 2056 phosphorylation”.
For `COc1cccc(NC(=O)c2cc(-c3ccc(CC4C(=O)N(c5cccc(C(=O)O)c5)N=C4C(F)(F)F)o3)ccc2Cl)c1` (stereo not drawn) [compound 322], the IC50 (Ku70/80) was 2.66 ± 0.3 µM, the sensitization to etoposide (H460 cells [5]) was “Sensitization to etoposide” and the IC50 (DNA-PK) was 0.11 ± 0.02 µM.
With Bleomycin [reference compound] the “increased sensitivity of Ku80-null cells compared to wt MEFs” value ([2]; 48 h, CCK-8) was roughly 6 fold.
